Measured values collected from several papers.
Protocols differ between the studies behind these lines.
Cell line: A549

| Structure (SMILES) | test | conditions | IC50 [µM] |
| --- | --- | --- | --- |
| CS(=O)(=O)c1ccc(-n2cc(/C=N/N=c3\[nH]c(-c4ccc(Br)cc4)cs3)c(-c3ccc(Br)cc3)n2)cc1 | cell growth or viability, MTT | 48 h | 9.41 |
| CCNC(=O)NNC(=O)c1ccc(Nc2nccc(-c3ccc(Cl)cc3)n2)cc1 | cell growth or viability, MTT | 24 h | > 40 |
| C=C(Cl)C(=O)Nc1cc(Nc2nc(N3CCc4sccc4C3)c3sccc3n2)c(OC)cc1N(C)CCN(C)C | cell growth or viability, MTT | – | 1.51 |
| C=CC(=O)N1CCC[C@@H](n2nc(-c3ccc(Oc4ccccc4)cc3)c3c(N)ncnc32)C1 | cell growth or viability | – | > 10 |
| C=CC(=O)Nc1cc(Nc2nc(N3CCc4sccc4C3)c3cccnc3n2)c(OC)cc1N1CCN(CCO)CC1 | cell growth or viability, MTT | – | 5.31 |
| COc1ccccc1CCCNCC(O)COc1cccc2[nH]c3ccccc3c12 (centres unmarked) | cell growth or viability, CCK-8 | 72 h | 11.8 |
| NNC(=O)c1ccncc1 | cell growth or viability, MTT | 72 h | > 450 |
| COc1cc2ncnc(Nc3ccc(F)c(Cl)c3)c2cc1NC(=O)N/N=C/CN1CCOCC1 | cell growth or viability, MTT | 72 h | 6.69 |
| COc1ccccc1OCCN1CCOC(COc2cccc3[nH]c4ccccc4c23)C1 (centres unmarked) | cell growth or viability, CCK-8 | 72 h | > 100 |
| COc1cccc2c1C(=O)c1c(O)c3c(c(O)c1C2=O)C[C@@](O)(C(=O)CO)C[C@@H]3O[C@H]1C[C@H](N)[C@H](O)[C@H](C)O1 | cell growth or viability | 48 h | 0.56 |
| CC1=C(O)C(=O)C=C2C1=CC=C1[C@@]2(C)CC[C@@]2(C)[C@@H]3C[C@](C)(C(=O)OCCCBr)CC[C@]3(C)CC[C@]12C | cell growth or viability, MTT | 48 h | 4.95 |
| COc1cccc(NC(=O)CN2C(=O)/C(=C/c3ccc(F)cc3)SC2=S)c1 | cell growth or viability, MTT | – | 14.4 |
| Cc1ccc(NC(=O)CSc2nnc(Cn3cnc4c3c(=O)n(C)c(=O)n4C)n2-c2ccccc2)cc1C | cell growth or viability, MTT | – | 198 |
| NNc1nc(NCc2ccccc2)nc(Nc2ccc(Br)cc2)n1 | cell growth or viability, SRB | 72 h | > 30 |
| CN1C(=O)/C(=N\NC(=O)c2cc3ccccc3[nH]2)c2cc(Br)ccc21 | cell growth or viability | – | 1.49 |
| COc1ccnc(COc2ccc(NC(=O)Nc3cccc(C(F)(F)F)c3)cc2)c1OC | cell growth or viability, MTT | 72 h | 6.65 |
| COc1ccccc1/C=C/CNCC(O)COc1ccccc1 (centres unmarked) | cell growth or viability, CCK-8 | 72 h | 17.4 |
| O=C(N/N=C/c1cccn1CCCN1CCCCC1)Nc1cc2c(Nc3ccc(F)c(Cl)c3)ncnc2cc1O[C@H]1CCOC1 | cell growth or viability, MTT | 72 h | 2.44 |
| COc1ccc(-c2nn(-c3ccc(S(C)(=O)=O)cc3)cc2C=N/N=c2\[nH]c(-c3ccc([N+](=O)[O-])cc3)cs2)cc1 | cell growth or viability, MTT | 48 h | 4.03 |
| CCOC(=O)/C=C1\S/C(=N\C(=O)c2ccc3ccccc3c2)N(C2CCCCC2)C1=O | cell growth or viability | 48 h | 13.8 |
| COc1ccc(/C=C/C(=O)C(=Cc2ccc(F)cc2)C(=O)/C=C/c2ccc(OC)c(OC)c2)cc1OC | colony formation | 9 days | < 0.2 |

| Structure (SMILES) | test | conditions | IC50 [µM] |
| --- | --- | --- | --- |
| CN1C(=O)/C(=N\NC(=O)c2cc3ccccc3[nH]2)c2ccccc21 | cell growth or viability | – | 4.04 |
| COc1cc2ncnc(Nc3ccc(F)c(Cl)c3)c2cc1NC(=O)N/N=C/c1cccn1CCN(C)C | cell growth or viability, MTT | 72 h | 4.3 |
| O=C(Nc1nnnn1C1CCCCC1)c1ccc2ccccc2c1 | cell growth or viability | 48 h | 1.12 |
| CCN(CC)C/C=N/NC(=O)Nc1cc2c(Nc3ccc(F)c(Cl)c3)ncnc2cc1O[C@H]1CCOC1 | cell growth or viability, MTT | 72 h | 4.32 |
| COc1cccc(Oc2ccccc2NC(=O)CNC(=O)c2c(C)cc(C)cc2C)c1 | cell growth or viability | – | 4.7 |
| CC1=C(O)C(=O)C=C2C1=CC=C1[C@@]2(C)CC[C@@]2(C)[C@@H]3C[C@](C)(C(=O)OCCCN4C(=O)C5C=CC=CC5C4=O)CC[C@]3(C)CC[C@]12C (some centres unmarked) | cell growth or viability, MTT | 48 h | 3.65 |
| CCCCC[C@H](O)CC(=O)CCc1ccc(O)c(OC)c1 | cell growth or viability, SRB | – | 208 |
| COc1ccnc(COc2ccc(NC(=O)Nc3ccc(Cl)cc3)cc2)c1OC | cell growth or viability, MTT | 72 h | 10.4 |
| Oc1ncnc2cc(Nc3nc(-c4ccc(Cl)cc4)cs3)ccc12 | cell growth or viability, MTT | – | 20.8 |
| COCCCOc1ccnc(COc2ccc(NC(=O)Nc3ccc(Cl)c(C(F)(F)F)c3)cc2)c1C | cell growth or viability, MTT | 72 h | 6.19 |
| COc1cc2ncnc(Nc3ccc(F)c(Cl)c3)c2cc1NC(=O)N/N=C/CN(C)C | cell growth or viability, MTT | 72 h | 5.52 |
| CC(C)(C)NC(=O)NNC(=O)c1ccc(Nc2nccc(-c3ccccn3)n2)cc1 | cell growth or viability, MTT | – | > 40 |
| Oc1ncnc2cc(Nc3nc(-c4ccc(F)cc4)cs3)ccc12 | cell growth or viability, MTT | – | 19 |
| C=CC(=O)Nc1cc(Nc2nc(N3CCOCC3)c3sccc3n2)c(OC)cc1N(C)CCN(C)C | cell growth or viability, MTT | – | > 50 |
| O=C1NCCc2[nH]c(-c3ccncc3)cc21 | cell growth or viability | – | > 10 |
| O=C(Nc1nnc(-c2cc3ccccc3[nH]2)s1)c1cc2c([nH]c3ccccc32)c(-c2ccc(Cl)cc2)n1 | cell growth or viability, MTT | 72 h | 3.33 |
| C=CC(=O)Nc1cc(Nc2nc(N3CCc4sccc4C3)c3sccc3n2)c(OC)cc1N1CCN(C)CC1 | cell growth or viability, MTT | – | 1.96 |
| COc1ccccc1/C=C/CNCC(O)COc1ccc2ccccc2c1 (centres unmarked) | cell growth or viability, CCK-8 | 72 h | 17.1 |
| C=C(Cl)C(=O)Nc1cc(Nc2nc(Nc3cnn(C)c3)c3sccc3n2)c(OC)cc1N(C)CCN(C)C | cell growth or viability, MTT | – | 0.441 |
| COc1c(C)cnc(COc2ccc(NC(=O)Nc3cc(F)cc(F)c3)cc2)c1C | cell growth or viability, MTT | 72 h | 10.2 |
